ChEMBL document CHEMBL1145831 (J Med Chem, 2003)

Tests used:
Mus musculus [1] = assay: In vivo antitumor activity against murine pancreatic adenocarcinoma and measured as number of deaths on a schedule of 3,8days and at a total dose of 16 mg/kg; assay type: ADME, organism-based; parameters: dose 16 mg/kg; conditions: 192 h
How it was run: (§1)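 Mice bearing drug-sensitive murine pancreatic adenocarcinoma Panc-03 were dosed on the listed days at the listed total doses. Dosing solutions were made in water from stock solutions and injected within 20 min. Chlorohydrin solutions were acidified with 0.05% citric acid. Tolerance was recorded as body weight loss and number of deaths.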

Mus musculus [2] = assay: Ratio of the median tumor weight in the treatment group over the median tumor weight in the control group on a schedule of 3,8days and at a total dose of 16 mg/kg; assay type: functional
How it was run: (§2)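 Mice bearing the drug-sensitive murine pancreatic adenocarcinoma Panc-03. Dosing solutions were made in water from stock solutions and injected within 20 min of preparation; chlorohydrins were acidified with 0.05% citric acid. T/C (%) = median tumor weight of the treated group ÷ median tumor weight of controls × 100, calculated when control median tumor weight reached 1 g.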

Mus musculus [3] = assay: In vivo antitumor activity against murine pancreatic adenocarcinoma and measured as % weight loss on a schedule of 3,8days and at a total dose of 16 mg/kg; assay type: functional
How it was run: (§3)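 Body weight loss was tracked in mice implanted with the Panc-03 murine pancreatic adenocarcinoma. Injections were given within 20 min of aqueous preparation from stock solutions, with chlorohydrins acidified using 0.05% citric acid.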

Mus musculus [4] = assay: Log cell kill of tumor bearing mice on a schedule of 3,8days and at a total dose of 16 mg/kg; assay type: functional, organism-based; parameters: dose 16 mg/kg
How it was run: (§4)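 Panc-03 murine pancreatic adenocarcinoma in mice. Aqueous dosing solutions were prepared from stocks and injected within 20 min; chlorohydrins were acidified with 0.05% citric acid. Log cell kill was calculated from tumor growth delay, the difference in days between treated and control animals to reach 1000 mg tumor weight.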

CCRF-CEM = assay: In vitro growth inhibitory activity in the human CCRF-CEM leukemia cell line.; assay type: functional, cell-based
How it was run: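 CCRF-CEM human leukemia cells in log phase, 4.8 × 10⁴ cells per 2 mL well. Medium was RPMI-1640 with 10% dialyzed FBS and 25 mM HEPES. Compounds were serially diluted 1:3 in DMSO and added to duplicate wells, with DMSO-only controls, at 0.5% final DMSO. Cells were exposed 72 h at 37 °C in humidified 5% CO₂, then counted. IC50 in nM.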

Mus musculus [5] = assay: Ratio of the median tumor weight in the treatment group over the median tumor weight in the control group on a schedule of 3,4,6,10 days and at a total dose of 3.5 mg/kg; assay type: functional
How it was run: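 Panc-03 murine pancreatic adenocarcinoma in mice, with injectable solutions prepared in water from stock and given within 20 min; chlorohydrins were acidified with 0.05% citric acid. %T/C is median tumor weight of the treated group over that of the control group × 100, calculated when control median tumor weight reaches 1 g. T/C ≤ 42% is taken as significant activity.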

Mus musculus [6] = assay: In vivo antitumor activity against murine pancreatic adenocarcinoma and measured as % weight loss on a schedule of 3,4,6,10 days and at a total dose of 3.5 mg/kg; assay type: functional; how it was run: as §1
Mus musculus [7] = assay: In vivo antitumor activity against murine pancreatic adenocarcinoma and measured as number of deaths on a schedule of 3,4,6 days and at a total dose of 12 mg/kg; assay type: ADME, organism-based; parameters: dose 12 mg/kg; conditions: 144 h; how it was run: as §1
Mus musculus [8] = assay: In vivo antitumor activity against murine pancreatic adenocarcinoma and measured as number of deaths on a schedule of 3,4,6 days and at a total dose of 6 mg/kg; assay type: ADME, organism-based; parameters: dose 6 mg/kg; conditions: 144 h; how it was run: as §1
Mus musculus [9] = assay: In vivo antitumor activity against murine pancreatic adenocarcinoma and measured as % weight loss on a schedule of 3,4,6 days and at a total dose of 12 mg/kg; assay type: functional; how it was run: as §1
Mus musculus [10] = assay: In vivo antitumor activity against murine pancreatic adenocarcinoma and measured as number of deaths on a schedule of 3,4,6,10 days and at a total dose of 3.5 mg/kg; assay type: ADME, organism-based; parameters: dose 3.5 mg/kg; conditions: 240 h; how it was run: as §1
Mus musculus [11] = assay: In vivo antitumor activity against murine pancreatic adenocarcinoma and measured as % weight loss on a schedule of 3,4,6 days and at a total dose of 6 mg/kg; assay type: functional; how it was run: as §1
Mus musculus [12] = assay: Ratio of the median tumor weight in the treatment group over the median tumor weight in the control group on a schedule of 10-14 days and at a total dose of 41 mg/kg; assay type: functional; how it was run: as §2
Mus musculus [13] = assay: Log cell kill of tumor bearing mice on a schedule of 10-14 days and at a total dose of 41 mg/kg; assay type: functional, organism-based; parameters: dose 41 mg/kg; how it was run: as §4
Mus musculus [14] = assay: In vivo antitumor activity against murine pancreatic adenocarcinoma and measured as % weight loss on a schedule of 10-14 days and at a total dose of 41 mg/kg; assay type: functional; how it was run: as §3
Mus musculus [15] = assay: In vivo antitumor activity against murine pancreatic adenocarcinoma and measured as number of deaths on a schedule of 10-14 days and at a total dose of 41 mg/kg; assay type: ADME, organism-based; parameters: dose 41 mg/kg; how it was run: as §1

SMILES | IC50 (CCRF-CEM) [nM] | other results
COc1cccc2c1C(=O)c1c(O)c3c(c(O)c1C2=O)C[C@@](O)(C(=O)CO)C[C@@H]3O[C@H]1C[C@H](N)[C@H](O)[C@H](C)O1 [DOXORUBICIN] |  | Death (Mus musculus [1]): 0; T/C (Mus musculus [2]): 16%; Weight loss (Mus musculus [3]): -12%; Log kill (Mus musculus [4]): 1.5
COc1ccc(C[C@H]2NC(=O)/C=C/C[C@@H]([C@H](C)[C@H]3O[C@@H]3c3cccc(C)c3)OC(=O)[C@H](CC(C)C)OC(=O)C(C)(C)CNC2=O)cc1Cl | 0.15 | 
COc1ccc(C[C@H]2NC(=O)/C=C/C[C@@H]([C@H](C)[C@H]3O[C@@H]3c3ccc(CO)cc3)OC(=O)[C@H](CC(C)C)OC(=O)C(C)(C)CNC2=O)cc1Cl | 0.004 | T/C (Mus musculus [5]): 14%; Weight loss (Mus musculus [6]): 10.5%; Death (Mus musculus [7]): 4; Death (Mus musculus [8]): 1; Weight loss (Mus musculus [9]): -18.4%; Death (Mus musculus [10]): 0; Weight loss (Mus musculus [11]): -19.5%
COc1ccc(C[C@H]2NC(=O)/C=C/C[C@@H]([C@H](C)[C@H]3O[C@@H]3c3cc(C)ccc3C)OC(=O)[C@H](CC(C)C)OC(=O)C(C)(C)CNC2=O)cc1Cl | 2 | 
COc1ccc(/C=C/[C@@H](C)[C@@H]2C/C=C/C(=O)N[C@H](Cc3ccc(OC)c(Cl)c3)C(=O)NCC(C)(C)C(=O)O[C@@H](CC(C)C)C(=O)O2)cc1 | 12 | 
CNCC(=O)NCc1ccc([C@H](Cl)[C@H](O)[C@@H](C)[C@@H]2C/C=C/C(=O)N[C@H](Cc3ccc(OC)c(Cl)c3)C(=O)NCC(C)(C)C(=O)O[C@@H](CC(C)C)C(=O)O2)cc1 | 0.04 | 
COC(=O)c1ccc([C@H](Cl)[C@H](O)[C@@H](C)[C@@H]2C/C=C/C(=O)N[C@H](Cc3ccc(OC)c(Cl)c3)C(=O)NCC(C)(C)C(=O)O[C@@H](CC(C)C)C(=O)O2)cc1 | 0.037 | 
COc1ccc(C[C@H]2NC(=O)/C=C/C[C@@H]([C@H](C)/C=C/c3csc(C)n3)OC(=O)[C@H](CC(C)C)OC(=O)C(C)(C)CNC2=O)cc1Cl | 460 | 
COc1ccc(C[C@H]2NC(=O)/C=C/C[C@@H]([C@H](C)/C=C/c3ccc(C)c(C)c3)OC(=O)[C@H](CC(C)C)OC(=O)C(C)(C)CNC2=O)cc1Cl | 70 | 
COc1ccc(C[C@H]2NC(=O)/C=C/C[C@@H]([C@H](C)[C@H]3O[C@@H]3c3ccc(COC(=O)CNC(=O)OC(C)(C)C)cc3)OC(=O)[C@H](CC(C)C)OC(=O)C(C)(C)CNC2=O)cc1Cl | 0.0055 | 
COc1ccc(C[C@H]2NC(=O)/C=C/C[C@@H]([C@H](C)/C=C/c3ccc(CO)cc3)OC(=O)[C@H](CC(C)C)OC(=O)C(C)(C)CNC2=O)cc1Cl | 0.79 | 
COc1ccc([C@H]2O[C@@H]2[C@@H](C)[C@@H]2C/C=C/C(=O)N[C@H](Cc3ccc(OC)c(Cl)c3)C(=O)NCC(C)(C)C(=O)O[C@@H](CC(C)C)C(=O)O2)cc1 | 0.28 | 
COc1ccc(C[C@H]2NC(=O)/C=C/C[C@@H]([C@H](C)[C@H]3O[C@@H]3c3ccc(CN4CCN(C(=O)OC(C)(C)C)CC4)cc3)OC(=O)[C@H](CC(C)C)OC(=O)C(C)(C)CNC2=O)cc1Cl | 0.001 | 
COc1ccc(C[C@H]2NC(=O)/C=C/C[C@@H]([C@H](C)/C=C/c3cc(C)ccc3C)OC(=O)[C@H](CC(C)C)OC(=O)C(C)(C)CNC2=O)cc1Cl | 440 | 
COc1ccc(C[C@H]2NC(=O)/C=C/C[C@@H]([C@H](C)[C@@H](O)[C@@H](Cl)c3ccc(OC(=O)C(C)(C)CN)cc3)OC(=O)[C@H](CC(C)C)OC(=O)C(C)(C)CNC2=O)cc1Cl | 0.79 | 
CCN(CC)Cc1ccc([C@H](Cl)[C@H](O)[C@@H](C)[C@@H]2C/C=C/C(=O)N[C@H](Cc3ccc(OC)c(Cl)c3)C(=O)NCC(C)(C)C(=O)O[C@@H](CC(C)C)C(=O)O2)cc1 | 0.005 | 
COc1ccc(C[C@H]2NC(=O)/C=C/C[C@@H]([C@H](C)[C@@H](O)[C@@H](Cl)c3ccc(CNCCN)cc3)OC(=O)[C@H](CC(C)C)OC(=O)C(C)(C)CNC2=O)cc1Cl | 0.092 | 
COc1ccc(C[C@H]2NC(=O)/C=C/C[C@@H]([C@H](C)[C@H]3O[C@@H]3c3ccc(CC(=O)O)cc3)OC(=O)[C@H](CC(C)C)OC(=O)C(C)(C)CNC2=O)cc1Cl | 0.79 | 
COc1ccc(C[C@H]2NC(=O)/C=C/C[C@@H]([C@H](C)[C@@H](O)[C@@H](Cl)c3ccc(CNC(=O)CN(C)C(=O)OC(C)(C)C)cc3)OC(=O)[C@H](CC(C)C)OC(=O)C(C)(C)CNC2=O)cc1Cl | 0.02 | 
COc1ccc(C[C@H]2NC(=O)/C=C/C[C@@H]([C@H](C)/C=C/c3cccc(C)c3)OC(=O)[C@H](CC(C)C)OC(=O)C(C)(C)CNC2=O)cc1Cl | 25 | 
COc1ccc(C[C@H]2NC(=O)/C=C/C[C@@H]([C@H](C)[C@@H](O)[C@@H](Cl)c3ccc(C)c(C)c3)OC(=O)[C@H](CC(C)C)OC(=O)C(C)(C)CNC2=O)cc1Cl | 0.6 | 
CC(=O)O[C@H]1C(=O)[C@@]2(C)[C@H]([C@H](OC(=O)c3ccccc3)[C@]3(O)C[C@H](OC(=O)[C@H](O)[C@@H](NC(=O)c4ccccc4)c4ccccc4)C(C)=C1C3(C)C)[C@]1(OC(C)=O)CO[C@@H]1C[C@@H]2O [PACLITAXEL] |  | T/C (Mus musculus [12]): 0%; Log kill (Mus musculus [13]): 4.2; Weight loss (Mus musculus [14]): -5%; Death (Mus musculus [15]): 0
CCN(CC)Cc1ccc([C@H]2O[C@@H]2[C@@H](C)[C@@H]2C/C=C/C(=O)N[C@H](Cc3ccc(OC)c(Cl)c3)C(=O)NCC(C)(C)C(=O)O[C@@H](CC(C)C)C(=O)O2)cc1 | 0.003 | 
COc1ccc(C[C@H]2NC(=O)/C=C/C[C@@H]([C@H](C)[C@@H](O)[C@@H](Cl)c3ccc(COC(=O)C(C)(C)CN)cc3)OC(=O)[C@H](CC(C)C)OC(=O)C(C)(C)CNC2=O)cc1Cl | 0.004 | 
COc1ccc(C[C@H]2NC(=O)/C=C/C[C@@H]([C@H](C)[C@@H]3O[C@H]3c3ccc(CO)cc3)OC(=O)[C@H](CC(C)C)OC(=O)C(C)(C)CNC2=O)cc1Cl | 0.29 | 
COc1ccc(C[C@H]2NC(=O)/C=C/C[C@@H]([C@H](C)[C@H]3O[C@@H]3c3ccc(C)c(C)c3)OC(=O)[C@H](CC(C)C)OC(=O)C(C)(C)CNC2=O)cc1Cl | 0.05 | 
COc1ccc(C[C@H]2NC(=O)/C=C/C[C@@H]([C@H](C)[C@@H]3O[C@H]3c3cc(C)ccc3C)OC(=O)[C@H](CC(C)C)OC(=O)C(C)(C)CNC2=O)cc1Cl | 100 | 
COc1ccc(C[C@H]2NC(=O)/C=C/C[C@@H]([C@H](C)/C=C/c3ccc(O)cc3)OC(=O)[C@H](CC(C)C)OC(=O)C(C)(C)CNC2=O)cc1Cl | 4 | 
